# High-throughput results deposited in PubChem by The Scripps Research Institute Molecular Screening Center.
# CHO parental Ca: ATP-evoked calcium signal inhibitors, parental CHO, primary screen, counter-screen for OX1R antagonist project, cell-based, fluorescence, Fluo-8 calcium dye; inhibition, % at 5.6 µM; 330,000 tested, 0.63% active; parental CHO-K1, ATP-induced calcium, Fluo-8 fluorescence;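 active = inhibition above that plate's mean sample inhibition plus 3 SD, cut at about 26% in these data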
#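 Assay system: parental CHO cells; Read-out basis: percent inhibition of ATP-evoked calcium rise, normalized to controls; Benchmarks: ATP and no-ATP DMSO wells; Compound dosing: single nominal dose of 5.6 µM per compound; Signal: Fluo-8 calcium dye fluorescence; Also added: ATP as calcium-mobilizing challenge; Repeats: singlicate.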
# OX1R antag-1: antagonists of human orexin 1 receptor (OX1R); inhibition, % at 6.6 µM; AID 485270, 2010; 330,000 tested, 1.8% active; Orexin/Hypocretin receptor type 1 (Homo sapiens), O43613; OX1R-expressing cells, FRET antagonist read-out; in the data active = inhibition mostly above about 38%, no sharp cut-off; inactive = mostly below about 40%
# GPR7 antag: GPR7 receptor antagonists, primary screen, cell-based, fluorescence, single concentration. Neuropeptides B/W receptor type 1 (Homo sapiens), P48145. GPR7-expressing cells, fluorescence antagonist assay. inhibition, % at 4.4 µM. 290,000 tested, 1.1% active. AID 1861, 2009; in the data active = inhibition above about 16%, passing the limit was not always enough;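 also: cells stimulated with the agonist NPW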
# Target sequence (P48145 whole entry, looked up): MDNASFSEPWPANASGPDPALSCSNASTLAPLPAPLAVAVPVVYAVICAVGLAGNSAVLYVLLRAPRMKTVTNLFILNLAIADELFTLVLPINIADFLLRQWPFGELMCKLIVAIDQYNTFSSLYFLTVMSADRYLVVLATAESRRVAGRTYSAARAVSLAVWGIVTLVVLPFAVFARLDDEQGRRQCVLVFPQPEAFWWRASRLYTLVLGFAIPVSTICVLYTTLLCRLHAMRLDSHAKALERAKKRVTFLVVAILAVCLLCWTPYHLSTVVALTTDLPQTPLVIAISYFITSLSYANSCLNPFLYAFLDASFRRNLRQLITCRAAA
# TAAR1 ag: human TAAR1 agonists, primary screen, Fluo-8 calcium fluorescence, CHO RD-HGA16 cells; activation, % at 3 µM; Trace amine-associated receptor 1 (Homo sapiens), Q96RJ0; vehicle wells 0%, saturating PEA agonist 100%; 360,000 tested, 0.99% active;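 active = activation above the mean activation of all test compounds in the run plus 3 SD, cut at about 38% in these data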
# Target sequence (Q96RJ0 whole entry, looked up): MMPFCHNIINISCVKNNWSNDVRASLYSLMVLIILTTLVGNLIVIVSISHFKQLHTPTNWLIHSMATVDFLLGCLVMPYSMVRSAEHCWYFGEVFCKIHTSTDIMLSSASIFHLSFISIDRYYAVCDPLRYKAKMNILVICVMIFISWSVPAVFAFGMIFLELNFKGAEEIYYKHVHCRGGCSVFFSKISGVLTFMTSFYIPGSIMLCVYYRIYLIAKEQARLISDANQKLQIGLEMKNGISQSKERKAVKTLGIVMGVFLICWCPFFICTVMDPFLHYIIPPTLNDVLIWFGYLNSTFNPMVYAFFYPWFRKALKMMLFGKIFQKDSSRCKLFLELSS
#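 Signal – calcium-sensitive Fluo-8 signal, excitation 470-495, emission 515-575 nm · System – RD-HGA16 (CHO) cells co-expressing Gα16 and hTAAR1 · Incubation – 17-24 h seeding, 75 min 37 °C dye, 30 min RT · Compound dosing – 3 µM single concentration · Repeats – no replicates (n 1)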
# TAAR1 antag: human TAAR1 antagonists, primary screen, Fluo-8 calcium fluorescence, CHO RD-HGA16 cells. AID 624466, 2012. 360,000 tested, 1.5% active. antagonist. inhibition, % at 3 µM. Trace amine-associated receptor 1 (Homo sapiens), Q96RJ0;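 active = inhibition above a per-plate cutoff, the mean inhibition of test compounds on that plate plus 3 SD, cut at about 49% in these data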
#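 test system = CHO RD-HGA16 cells bearing hTAAR1 | replication = singlicate | controls = DMSO-only wells and EC80 β-PEA-stimulated wells | reagent = EC80 β-phenethylamine stimulus | read-out basis = percent inhibition of PEA-evoked calcium signal, max/basal emission ratio | schedule = seeding 17-24 h prior, 75-min 37 °C, 30-min RT dye loading | signal = kinetic Fluo-8 calcium fluorescence measurement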
# OX1R antag-2: OX1R (HCRTR1) antagonists, primary screen, fluorescence, CHO/OX1R cells, Fluo-8 calcium, orexin A. inhibition, % at 5 µM. Fluo-8 calcium fluorescence. Orexin/Hypocretin receptor type 1 (Homo sapiens), O43613. 330,000 tested, 0.43% active. AID 434989, 2010;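 active = inhibition above its plate's threshold, mean inhibition of all tested compounds on the plate plus 3 SD, cut at about 37% in these data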
# GPR7 antag conf: GPR7 receptor antagonists, confirmation, cell-based, fluorescence, single concentration; shares compounds with GPR7 antag; GPR7-expressing cells, calcium fluorescence antagonist mode; inhibition, % at 4.4 µM; 2,400 tested, 52% active; AID 1952, 2009; in the data active = inhibition above about 24%;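 also: stimulated with the GPR7 agonist NPW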
# MCHR1 antagonist: MCHR1 antagonists in cells, counter-screen for GPR7 antagonist project, cell-based, fluorescence, human. shares compounds with GPR7 antag. MCHR1-expressing cells, fluorescence antagonist assay. inhibition, % at 4.4 µM. 2,400 tested, 62% active. AID 2148, 2009
# nonsel antag count: nonselective antagonists in TAAR1 counter-screen cells, counter-screen for hTAAR1 antagonist project, cell-based, fluorescence, calcium. shares compounds with TAAR1 antag. counterscreen cell line, antagonist mode. inhibition, % at 3 µM. 2,400 tested, 77% active;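 also: CHO-Ga16 host cells stimulated with ATP at an EC80 level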
# TAAR1 antag conf: human TAAR1 antagonists, retest of hits, confirmation, cell-based, fluorescence; shares compounds with TAAR1 antag; TAAR1-expressing cells, fluorescence antagonist read-out; inhibition, % at 3 µM; 2,400 tested, 40% active; AID 651785, 2012; in the data active = inhibition above about 49%;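 also: CHO-Ga16 host cells challenged with agonist PEA near its EC80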
# Ga16 ag counter: calcium activation in Ga16-expressing cells, counter-screen for TAAR1 antagonist project, cell-based, fluorescence | shares compounds with TAAR1 antag | agonist counterscreen | activation, % at 3 µM | 2,400 tested, 18% active | AID 651953, 2012; in the data active = activation above about 12%
# TAAR1 ag count: TAAR1 activation by candidate antagonists – cell-based, fluorescence, counter-screen for TAAR1 antagonist project | shares compounds with TAAR1 antag | hTAAR1 cell line, agonist mode | activation, % at 3 µM | 2,400 tested, 2% active | AID 651955, 2012; in the data active = activation above about 37%;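 also: CHO cells stably expressing TAAR1 with calcium dye readout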
# A number is an active result; i = inactive; nt = no result shown. This is a sample that favours compounds with a hit; in the whole collection about 4.5% have one here. Rule as the data show it, unless noted: active = inhibition above about 22%; inactive = the rest.
SMILES,CHO parental Ca,OX1R antag-1,GPR7 antag,TAAR1 ag,TAAR1 antag,OX1R antag-2,GPR7 antag conf,MCHR1 antagonist,others
Cc1ccccc1C(=O)NCCN1CCC2(CC1)C(=O)NCN2c1ccccc1,nt,nt,nt,i,i,nt,nt,nt,
COCCOC(=O)c1c(N)n(Cc2ccc(OC)cc2)c2nc3ccccc3nc12,i,i,30,i,i,i,i,i,
COC(=O)C1=C(c2cccc(C#N)c2)C[C@@H]2CC[C@H]1N2C(=O)N1CCC(C)CC1,i,i,nt,i,i,i,nt,nt,
COc1cccc(CC(=O)N(C)C2CCCN(Cc3ccccc3F)C2)c1 (configuration not stated),i,i,i,i,i,i,nt,nt,
CC(=O)Nc1ccccc1C(=O)OCc1ccc(C(=O)c2ccccc2)cc1,i,i,i,i,i,i,nt,nt,
COC(=O)C1=C(c2ccc(F)cc2OCc2ccccc2)C[C@@H]2CC[C@H]1N2C(=O)NCc1ccc(F)cc1,i,i,nt,i,i,i,nt,nt,
NNCc1ccccc1,nt,nt,nt,i,i,nt,nt,nt,
O=C1CC(N2CC=C(c3ccccc3)CC2)C(=O)N1c1ccc(F)cc1 (configuration not stated),i,i,24,i,i,i,i,i,
CC(=O)Nc1nnc(CCN(CCc2nnc(NC(C)=O)s2)[N+](=O)[O-])s1,i,i,32,i,i,i,i,i,
c1cc2n(c1)-c1c(ccc3c1OCO3)CNC2c1ccc2c(c1)OCO2 (configuration not stated),i,i,25,i,i,i,49,30,
Cc1nonc1-c1nc(-c2nonc2N)n[nH]1,i,i,32,i,i,i,i,i,
CCOc1cc2c(cc1OCC)-n1cccc1C(c1ccc(C(C)C)cc1)NC2 (configuration not stated),56,i,36,i,i,i,34,62,
FC(F)(F)c1cccc(C2NCc3ccccc3-n3cccc32)c1 (configuration not stated),i,i,i,i,i,i,nt,nt,
O=P(NC(c1ccccc1)c1ccccc1)(Oc1ccccc1)Oc1ccccc1,i,i,26,i,64,i,32,47,nonsel antag count=32;TAAR1 antag conf=65;Ga16 ag counter=i;TAAR1 ag count=i
CN1CCc2nc(SCc3cccc(Br)c3)c(C#N)cc2C1,i,i,i,i,i,i,nt,nt,
c1ccc(CCN2CCCCC2)nc1,nt,nt,nt,i,i,nt,nt,nt,
C[C@]12CCC3[C@@H](CCC4=CC(=O)CC[C@@]43C=O)C1CCC2=O (some centres not stated),i,i,28,i,i,i,i,i,
CN1C(=O)N(C)C(=O)C(NS(=O)(=O)c2ccc(N)cc2)(c2ccccc2)C1=O,nt,nt,nt,i,i,nt,nt,nt,
N#CCCC#N,nt,nt,nt,i,i,nt,nt,nt,
O=C(c1cccnc1)N1Cc2ccccc2-n2nncc2C1,nt,nt,nt,i,i,nt,nt,nt,
Nc1ccccc1-[n+]1c(-c2ccccc2)cc(-c2ccccc2)cc1-c1ccccc1,i,i,84,i,i,i,76,66,
COc1ccc(C2NCc3ccc4c(c3-n3cccc32)OCO4)cc1O (configuration not stated),i,i,50,nt,nt,i,53,37,
Cc1ccc(-c2cc(-c3ccccc3)cc(-c3ccccc3)[n+]2-c2ccc(C(=O)O)cc2)cc1,i,i,nt,i,i,i,nt,nt,
COc1ccccc1NP1(=O)OCC(C)([N+](=O)[O-])CO1 (configuration not stated),nt,nt,nt,i,i,nt,nt,nt,
CCCOc1ccc(N2C(=O)CC(N3CC=C(c4ccccc4)CC3)C2=O)cc1 (configuration not stated),i,i,i,i,i,i,nt,nt,
SMILES,CHO parental Ca,OX1R antag-1,GPR7 antag,TAAR1 ag,TAAR1 antag,OX1R antag-2,GPR7 antag conf,MCHR1 antagonist,others
c1ccc2c(c1)Sc1ccccc1N2CC1CN2CCC1CC2 (configuration not stated),i,i,30,i,i,i,47,41,
CN1/C(=C\C=Nc2ccccc2)C(C)(C)c2ccccc21,i,i,i,i,i,i,nt,nt,
COc1ccc(-c2ccc3c(c2)CN(C(=O)C(C)(C)C)Cc2cnnn2-3)cc1,nt,nt,nt,i,i,nt,nt,nt,
O=C(COc1ccc(Cl)cc1)N1CCN(Cc2ccc([N+](=O)[O-])cc2)CC1,i,i,30,i,i,i,28,46,
CN1CC=C(/C=C/c2ccc(-c3ccccc3)cc2)CC1,i,i,51,nt,nt,i,63,51,
Cc1c(CCN)ccc2c1[nH]c1ccccc12,i,i,37,i,i,i,37,27,
